Assay results collected from several papers.
Compare with care: the assays were run in different laboratories.
Target: Ephrin type-B receptor 2 (EPHB2, Homo sapiens, UniProt P29323)
One construct used (P29323 19-1055): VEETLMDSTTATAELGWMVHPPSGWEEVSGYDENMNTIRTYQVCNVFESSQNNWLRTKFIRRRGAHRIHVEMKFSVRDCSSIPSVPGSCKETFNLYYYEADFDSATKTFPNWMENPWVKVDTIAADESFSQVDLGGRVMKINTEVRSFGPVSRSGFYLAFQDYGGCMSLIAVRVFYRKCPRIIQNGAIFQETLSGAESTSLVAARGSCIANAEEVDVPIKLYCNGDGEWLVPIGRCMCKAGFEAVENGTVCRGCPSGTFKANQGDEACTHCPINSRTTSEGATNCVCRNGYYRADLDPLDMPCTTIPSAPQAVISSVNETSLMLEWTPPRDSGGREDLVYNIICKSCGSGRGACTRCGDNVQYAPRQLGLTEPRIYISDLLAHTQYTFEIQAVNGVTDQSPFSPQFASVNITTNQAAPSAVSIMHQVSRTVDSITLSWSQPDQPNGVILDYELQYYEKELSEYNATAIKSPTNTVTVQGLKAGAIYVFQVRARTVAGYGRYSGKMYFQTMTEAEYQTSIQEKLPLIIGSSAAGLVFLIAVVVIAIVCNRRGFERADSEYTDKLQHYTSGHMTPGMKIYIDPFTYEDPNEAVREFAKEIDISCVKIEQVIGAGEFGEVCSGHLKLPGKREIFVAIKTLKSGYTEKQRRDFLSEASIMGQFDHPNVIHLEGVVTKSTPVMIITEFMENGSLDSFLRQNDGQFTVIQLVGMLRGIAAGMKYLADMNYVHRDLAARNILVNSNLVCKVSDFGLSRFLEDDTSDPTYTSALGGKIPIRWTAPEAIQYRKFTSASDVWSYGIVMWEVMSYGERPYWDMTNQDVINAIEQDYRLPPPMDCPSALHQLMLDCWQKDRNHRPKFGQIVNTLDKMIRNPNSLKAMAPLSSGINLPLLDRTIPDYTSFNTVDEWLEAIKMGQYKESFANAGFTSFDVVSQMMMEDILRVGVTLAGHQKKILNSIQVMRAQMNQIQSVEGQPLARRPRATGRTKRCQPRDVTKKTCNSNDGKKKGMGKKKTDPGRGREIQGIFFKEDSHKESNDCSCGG

CS(=O)(=O)NCC[C@H](NC(=O)c1cncc2c1cnn2-c1ccc(F)cc1)c1ccnc(S(C)(=O)=O)c1 — remaining binding (cell-free assay; competition with immobilised ligand; 1 µM): 92%
FC(F)(F)Oc1cccc(-c2cnc3ccc(-c4ccncc4)nn23)c1 — remaining binding (cell-free assay; competition with immobilised ligand; 5 µM): 96%
COc1ncc2cc3ccccc3nc2c1C#N — remaining binding (cell-free assay; competition with immobilised ligand; 5 µM): 99%
C[C@@H]1CN(c2cc(-c3n[nH]c4ccc(OC5(C)CC5)cc34)ncn2)C[C@H](C)O1 — remaining binding (cell-free assay; competition with immobilised ligand; 0.1 µM): 90%
c1cnn2ncc(-c3ccnc(N4CCC45COC5)n3)c2c1 — remaining binding (binding; 1 µM): 100%
O=C(Nc1c[nH]nc1C(=O)NC1CCNCC1)c1cc(F)cc(F)c1 — remaining binding (binding; competition with immobilised ligand; 1 µM): 100%
CNC(=O)[C@@H]1CC[C@@H](n2c(-c3ccc4cnccc4c3)nc3ccc(C(=O)NCc4cccc(C(N)=O)c4)cc32)C1 — remaining binding (binding; competition with immobilised ligand; 1 µM): 96%
O=C(O)[C@H]1[C@H](Cn2nnc3ccccc3c2=O)CC[C@@H]1C(=O)c1ccc(OCCC2CCOCC2)cc1 — remaining binding (cell-free assay; competition with immobilised ligand; 1 µM): 100%
CN(C)c1nccc(-c2cnc3ncccn23)n1 — remaining binding (binding; 1 µM): 92%
c1cncc(-c2cccc(Nc3nccc(NC4CCCCC4)n3)c2)c1 — remaining binding (binding; competition with immobilised ligand; 10 µM): 90%
CN(C)c1nccc(-c2cnn3ncccc23)n1 — remaining binding (binding; 1 µM): 71%
Cc1nc(Cc2cccc(C(F)(F)F)c2)sc1-c1ccc(C(N)=O)nc1 — remaining binding (cell-free assay; competition with immobilised ligand; 1 µM): 86%
COc1cnc(Nc2cccc(S(N)(=O)=O)c2)nc1N1CCN(c2ccccc2)CC1 — remaining binding (binding; competition with immobilised ligand; 1 µM): 100%
COc1ccc2c(c1)O[C@@H](c1ccc(OC)c(OC)c1)C[C@H]2NC(=O)C1(c2ccc3c(c2)OC(F)(F)O3)CC1 — remaining binding (cell-free assay; competition with immobilised ligand; 1 µM): 100%
C[C@H]1CCN(c2nccc(-c3cnn4ncccc34)n2)C1 — remaining binding (binding; 1 µM): 0%
O=C(c1ccc(Nc2nccc(-c3cc4ccccc4s3)n2)cc1)N1CCC(N2CCCC2)CC1 — remaining binding (binding; competition with immobilised ligand; 1 µM): 100%
O=C(NC[C@@H]1[C@H]2CN(C(=O)OCc3cc(C(F)(F)F)cc(C(F)(F)F)c3)C[C@@H]12)c1ccc2[nH]nnc2c1 — remaining binding (cell-free assay; competition with immobilised ligand; 1 µM): 100%
N[C@@H]1CCN(c2nccc(-c3cnn4ncccc34)n2)C1 — remaining binding (binding; 1 µM): 100%
O=C(c1ccc(Nc2ncc(Cl)c(-c3ccc(Cl)s3)n2)cc1)N1CCC(N2CCCC2)CC1 — remaining binding (binding; competition with immobilised ligand; 1 µM): 88%
